Measurements: ChEMBL document CHEMBL1649574, “Prevalence and characterization of heterogeneous vancomycin-intermediate Staphylococcus aureus isolates from 14 cities in China” (2009)
Converted amounts (≈) assume the structure as drawn.

Columns and labels:
Type in all cases: functional
[1] = system: Staphylococcus aureus; assay: Antimicrobial activity against vancomycin-susceptible Staphylococcus aureus assessed as growth inhibition at MIC; parameters: scale not given: the % may be the effect or the level left
[2] = system: Staphylococcus aureus; assay: Antimicrobial activity against SCCmec type III vancomycin-intermediate Staphylococcus aureus isolate xa07029 by agar dilution method
How it was run: (§1)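 Agar-dilution MICs were measured on a subset of 200 blood MRSA isolates from China. Agents: oxacillin, rifampin, gentamicin, levofloxacin, erythromycin, vancomycin, teicoplanin, tigecycline, ceftobiprole and linezolid. Phenotype came from the PAP-AUC ratio of each isolate to S. aureus Mu3 (VSSA <0.9; hVISA 0.9 to 1.3; VISA ≥1.3), read on BHI agar with 0 to 8.0 mg/liter vancomycin after 48 h at 35°C.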

[3] = system: Staphylococcus aureus; assay: Antimicrobial activity against heterogeneous vancomycin-intermediate Staphylococcus aureus assessed as susceptible isolates by agar dilution method
How it was run: (§2)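 MICs by agar dilution for all 200 MRSA blood isolates (oxacillin, rifampin, gentamicin, levofloxacin, erythromycin, vancomycin, teicoplanin, tigecycline, ceftobiprole, linezolid). Isolates were grouped by PAP-AUC ratio against S. aureus Mu3: below 0.9 VSSA, 0.9 to 1.3 hVISA, 1.3 or more VISA.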

[4] = system: Staphylococcus aureus; assay: Antimicrobial activity against heterogeneous vancomycin-intermediate Staphylococcus aureus assessed as growth inhibition at 0.25 times MIC; parameters: scale not given: the % may be the effect or the level left
[5] = system: Staphylococcus aureus; assay: Antimicrobial activity against SCCmec type III vancomycin-intermediate Staphylococcus aureus isolate bd4768 by agar dilution method; how it was run: as §1
[6] = system: Staphylococcus aureus; assay: Antimicrobial activity against SCCmec type IV vancomycin-intermediate Staphylococcus aureus isolate 06b41 by agar dilution method; how it was run: as §1
[7] = system: Staphylococcus aureus; assay: Antimicrobial activity against heterogeneous vancomycin-susceptible Staphylococcus aureus assessed as susceptible isolates by agar dilution method; how it was run: as §2
[8] = system: Staphylococcus aureus; assay: Antimicrobial activity against heterogeneous vancomycin-intermediate Staphylococcus aureus assessed as growth inhibition at 16 times MIC; parameters: scale not given: the % may be the effect or the level left
[9] = system: Staphylococcus aureus; assay: Antimicrobial activity against SCCmec type III vancomycin-intermediate Staphylococcus aureus isolate gs07022 by agar dilution method; how it was run: as §1
[10] = system: Staphylococcus aureus; assay: Antimicrobial activity against SCCmec type III vancomycin-intermediate Staphylococcus aureus isolate 5zjsau3 by agar dilution method; how it was run: as §1
[11] = system: Staphylococcus aureus; assay: Antimicrobial activity against SCCmec type III vancomycin-intermediate Staphylococcus aureus isolate zj07028 by agar dilution method; how it was run: as §1
[12] = system: Staphylococcus aureus; assay: Antimicrobial activity against heterogeneous vancomycin-intermediate Staphylococcus aureus by agar dilution method; how it was run: as §1
[13] = system: Staphylococcus aureus; assay: Antimicrobial activity against SCCmec type III vancomycin-intermediate Staphylococcus aureus isolate b4k6307 by agar dilution method; how it was run: as §1
[14] = system: Staphylococcus aureus; assay: Antimicrobial activity against heterogeneous vancomycin-intermediate Staphylococcus aureus assessed as growth inhibition at 0.125 times MIC; parameters: scale not given: the % may be the effect or the level left
[15] = system: Staphylococcus aureus; assay: Antimicrobial activity against SCCmec type II vancomycin-intermediate Staphylococcus aureus isolate b2k4781 by agar dilution method; how it was run: as §1
[16] = system: Staphylococcus aureus; assay: Antimicrobial activity against SCCmec type III vancomycin-intermediate Staphylococcus aureus isolate b6k1642 by agar dilution method; how it was run: as §1
[17] = system: Staphylococcus aureus; assay: Antimicrobial activity against vancomycin-susceptible Staphylococcus aureus assessed as growth inhibition at 0.125 times MIC; parameters: scale not given: the % may be the effect or the level left
[18] = system: Staphylococcus aureus; assay: Antimicrobial activity against SCCmec type II vancomycin-intermediate Staphylococcus aureus isolate 07b63 by agar dilution method; how it was run: as §1
[19] = system: Staphylococcus aureus; assay: Antimicrobial activity against SCCmec type III vancomycin-intermediate Staphylococcus aureus isolate 15b52 by agar dilution method; how it was run: as §1
[20] = system: Staphylococcus aureus; assay: Antimicrobial activity against SCCmec type III vancomycin-intermediate Staphylococcus aureus isolate gz07030 by agar dilution method; how it was run: as §1
[21] = system: Staphylococcus aureus; assay: Antimicrobial activity against SCCmec type III vancomycin-intermediate Staphylococcus aureus isolate b5k3529 by agar dilution method; how it was run: as §1
[22] = system: Staphylococcus aureus; assay: Antimicrobial activity against SCCmec type III vancomycin-intermediate Staphylococcus aureus isolate b5k3578 by agar dilution method; how it was run: as §1
[23] = system: Staphylococcus aureus; assay: Antimicrobial activity against SCCmec type II vancomycin-intermediate Staphylococcus aureus isolate 6zjsau7 by agar dilution method; how it was run: as §1
[24] = system: Staphylococcus aureus; assay: Antimicrobial activity against heterogeneous vancomycin-intermediate Staphylococcus aureus assessed as growth inhibition at 2 times MIC; parameters: scale not given: the % may be the effect or the level left
[25] = system: Staphylococcus aureus; assay: Antimicrobial activity against SCCmec type III vancomycin-intermediate Staphylococcus aureus isolate b3k5923 by agar dilution method; how it was run: as §1
[26] = system: Staphylococcus aureus; assay: Antimicrobial activity against SCCmec type II vancomycin-intermediate Staphylococcus aureus isolate 4sy32 by agar dilution method; how it was run: as §1
[27] = system: Staphylococcus aureus; assay: Antimicrobial activity against vancomycin-susceptible Staphylococcus aureus assessed as growth inhibition at 2 times MIC; parameters: scale not given: the % may be the effect or the level left
[28] = system: Staphylococcus aureus; assay: Antimicrobial activity against vancomycin-susceptible Staphylococcus aureus assessed as growth inhibition at 16 times MIC; parameters: scale not given: the % may be the effect or the level left
[29] = system: Staphylococcus aureus; assay: Antimicrobial activity against SCCmec type II vancomycin-intermediate Staphylococcus aureus isolate sh06024 by agar dilution method; how it was run: as §1
[30] = system: Staphylococcus aureus; assay: Antimicrobial activity against heterogeneous vancomycin-intermediate Staphylococcus aureus assessed as growth inhibition at 0.5 times MIC; parameters: scale not given: the % may be the effect or the level left
[31] = system: Staphylococcus aureus; assay: Antimicrobial activity against SCCmec type III vancomycin-intermediate Staphylococcus aureus isolate gz06040 by agar dilution method; how it was run: as §1
[32] = system: Staphylococcus aureus; assay: Antimicrobial activity against vancomycin-susceptible Staphylococcus aureus assessed as growth inhibition at 4 times MIC; parameters: scale not given: the % may be the effect or the level left
[33] = system: Staphylococcus aureus; assay: Antimicrobial activity against vancomycin-susceptible Staphylococcus aureus by agar dilution method; how it was run: as §1
[34] = system: Staphylococcus aureus; assay: Antimicrobial activity against SCCmec type II vancomycin-intermediate Staphylococcus aureus isolate 4sy39 by agar dilution method; how it was run: as §1
[35] = system: Staphylococcus aureus; assay: Antimicrobial activity against SCCmec type III vancomycin-intermediate Staphylococcus aureus isolate b2k3421 by agar dilution method; how it was run: as §1
[36] = system: Staphylococcus aureus; assay: Antimicrobial activity against SCCmec type III vancomycin-intermediate Staphylococcus aureus isolate b3k2345 by agar dilution method; how it was run: as §1
[37] = system: Staphylococcus aureus; assay: Antimicrobial activity against heterogeneous vancomycin-intermediate Staphylococcus aureus assessed as growth inhibition at 4 times MIC; parameters: scale not given: the % may be the effect or the level left
[38] = system: Staphylococcus aureus; assay: Antimicrobial activity against vancomycin-susceptible Staphylococcus aureus assessed as growth inhibition at 0.25 times MIC; parameters: scale not given: the % may be the effect or the level left
[39] = system: Staphylococcus aureus; assay: Antimicrobial activity against SCCmec type III vancomycin-intermediate Staphylococcus aureus isolate b6k7974 by agar dilution method; how it was run: as §1
[40] = system: Staphylococcus aureus; assay: Antimicrobial activity against heterogeneous vancomycin-susceptible Staphylococcus aureus assessed as intermediate isolates by agar dilution method
[41] = system: Staphylococcus aureus; assay: Antimicrobial activity against heterogeneous vancomycin-intermediate Staphylococcus aureus assessed as growth inhibition at MIC; parameters: scale not given: the % may be the effect or the level left
[42] = system: Staphylococcus aureus; assay: Antimicrobial activity against heterogeneous vancomycin-intermediate Staphylococcus aureus assessed as intermediate isolates by agar dilution method; how it was run: as §2
[43] = system: Staphylococcus aureus; assay: Antimicrobial activity against vancomycin-susceptible Staphylococcus aureus assessed as growth inhibition at 0.5 times MIC; parameters: scale not given: the % may be the effect or the level left
[44] = system: Staphylococcus aureus; assay: Antimicrobial activity against vancomycin-intermediate Staphylococcus aureus by agar dilution method; how it was run: as §1

CC(=O)NC[C@H]1CN(c2ccc(N3CCOCC3)c(F)c2)C(=O)O1 [LINEZOLID]
Activity [1]: 82.7%
MIC [2]: 1 µg/mL (≈ 2.96 µM)
Activity [3]: 100%
Activity [4]: 0%
MIC [5]: 1 µg/mL (≈ 2.96 µM)
MIC [6]: 1 µg/mL (≈ 2.96 µM)
Activity [7]: 100%
Activity [8]: 100%
MIC [9]: 1 µg/mL (≈ 2.96 µM)
MIC [10]: 1 µg/mL (≈ 2.96 µM)
MIC [11]: 1 µg/mL (≈ 2.96 µM)
MIC50 [12]: 1 µg/mL (≈ 2.96 µM)
MIC90 [12]: 2 µg/mL (≈ 5.93 µM)
MIC [13]: 0.5 µg/mL (≈ 1.48 µM)
Activity [14]: 0%
MIC [15]: 0.5 µg/mL (≈ 1.48 µM)
MIC [16]: 1 µg/mL (≈ 2.96 µM)
Activity [17]: 0.58%
MIC [18]: 1 µg/mL (≈ 2.96 µM)
MIC [19]: 0.5 µg/mL (≈ 1.48 µM)
MIC [20]: 1 µg/mL (≈ 2.96 µM)
MIC [21]: 0.5 µg/mL (≈ 1.48 µM)
MIC [22]: 0.5 µg/mL (≈ 1.48 µM)
MIC [23]: 1 µg/mL (≈ 2.96 µM)
Activity [24]: 100%
MIC [25]: 0.5 µg/mL (≈ 1.48 µM)
MIC [26]: 1 µg/mL (≈ 2.96 µM)
Activity [27]: 100%
Activity [28]: 100%
MIC [29]: 0.5 µg/mL (≈ 1.48 µM)
Activity [30]: 33.3%
MIC [31]: 1 µg/mL (≈ 2.96 µM)
Activity [32]: 100%
MIC50 [33]: 1 µg/mL (≈ 2.96 µM)
MIC90 [33]: 2 µg/mL (≈ 5.93 µM)
MIC [34]: 1 µg/mL (≈ 2.96 µM)
MIC [35]: 0.5 µg/mL (≈ 1.48 µM)
MIC [36]: 0.5 µg/mL (≈ 1.48 µM)
Activity [37]: 100%
Activity [38]: 1.16%
MIC [39]: 1 µg/mL (≈ 2.96 µM)
Activity [40]: 0%
Activity [41]: 85.2%
Activity [42]: 0%
Activity [43]: 31.2%
MIC [44]: 1 µg/mL (≈ 2.96 µM)
